Measurements as given in PMC10784704 (The Journal of Biological Chemistry, 2023).

T1: neutrophil elastase (NE) (Homo sapiens, UniProt P08246)
T1 sequence (P08246 30-267): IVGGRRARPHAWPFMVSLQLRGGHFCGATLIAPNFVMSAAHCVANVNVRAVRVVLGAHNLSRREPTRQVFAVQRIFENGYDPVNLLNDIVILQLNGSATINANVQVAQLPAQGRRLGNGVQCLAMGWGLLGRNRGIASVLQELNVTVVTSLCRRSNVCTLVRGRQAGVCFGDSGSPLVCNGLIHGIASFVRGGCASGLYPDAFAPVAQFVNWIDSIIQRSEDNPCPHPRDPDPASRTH

B1: rCBG: Polyhistidine-tagged recombinant human CBG expressed in HEK293 cells (Sino Biological) (protein, UniProt P08185 23-405, looked up)
Corticosteroid-binding …: MDPNAAYVNMSNHHRGLASANVDFAFSLYKHLVALSPKKNIFISPVSISMALAMLSLGTCGHTRAQLLQGLGFNLTERSETEIHQGFQHLHQLFAKSDTSLEMTMGNALFLDGSLELLESFSADIKHYYESEVLAMNFQDWATASRQINSYVKNKTQGKIVDLFSGLDSPAILVLVNYIFFKGTWTQPFDLASTREENFYVDETTVVKVPMMLQSSTISYLHDSELPCQLVQMNYVGNGTVFFILPDKGKMNTVIAALSRDTINRWSAGLTSSQVDLYIPKVTISGVYDLGDVLEEMGIADLFTNQANFSRITQDAQLKSSKVVHKAVLQLNEEGVDTAGSTGVTLNLTSKPIILRFNQPFIIMIFDHFTWSSLFLARVMNPV
modifications: polyhistidine tag
B2: asialo-rCBG: sialic acid-deficient glycoform of rCBG generated through exhaustive sialidase (neuraminidase A) treatment (protein, UniProt P08185 23-405, looked up)
Corticosteroid-binding …: B1 Corticosteroid-binding …
modifications: His tag; desialylated by neuraminidase

Target: T1, neutrophil elastase (NE)
Experiment: Longitudinal NE digestion of rCBG and asialo-rCBG
Assay type: in vitro ADME
Settings: rCBG/NE 25:1 (w/w), on ice, 480 s incubation period; trypsin digest, LC-MS/MS
Method in brief: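 Recombinant CBG, native or desialylated with neuraminidase A (40 U, overnight, 37 °C), digested with NE at 25:1 (w/w) on ice for 15, 30, 60, 120, 240 and 480 s. Stopped with 1 mM PMSF (8 min, ice), reduced with DTT, alkylated with IAA, and trypsin-digested at 20:1 (w/w) overnight at 37 °C. LC-MS/MS tracked intact and cleaved RCL peptides (unoccupied, sialo- and asialo-O-glycosylated). Mean + SD, n = 3.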

Molecule	Effect of Thr345 O-glycans on NE proteolysis reaction
B1	strongly inhibit
B2	strongly inhibit
